According to ChEMBL document CHEMBL1671716, “Antimicrobial susceptibility patterns for recent clinical isolates of anaerobic bacteria in South Korea” (2010):

How the values were obtained:
Type in all cases: functional
Bacteroides caccae [1] = assay: Antimicrobial activity against Bacteroides caccae assessed as percent susceptible isolates after 48 hrs by agar dilution method in presence of 4 ug/ml beta-lactamase inhibitor Tazobactam
Hoylesella oralis [2] = assay: Antimicrobial activity against Prevotella oralis assessed as percent resistant isolates after 48 hrs by agar dilution method in presence of 4 ug/ml beta-lactamase inhibitor Tazobactam
Outline: (§1)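 CLSI agar dilution on recent Korean clinical anaerobe isolates. Inoculum 10^5 CFU per spot by replicator. Plates incubated in an anaerobic chamber at 37°C for 48 h. For piperacillin plus tazobactam, tazobactam was held constant at 4 μg/ml. Resistance and susceptibility rates derived from MICs.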

[3] = system: Bifidobacterium adolescentis; assay: Antimicrobial activity against Bifidobacterium adolescentis after 48 hrs by agar dilution method in presence of 4 ug/ml beta-lactamase inhibitor Tazobactam
Outline: (§2)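 MICs by CLSI agar dilution for piperacillin combined with tazobactam, with tazobactam held constant at 4 μg/ml. Clinical anaerobe isolates inoculated at 10^5 CFU by Steers replicator. Plates kept in an anaerobic chamber at 37°C for 48 h.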

Eubacterium sp. [4] = assay: Antimicrobial activity against Eubacterium sp. assessed as percent resistant isolates after 48 hrs by agar dilution method in presence of 4 ug/ml beta-lactamase inhibitor Tazobactam; outline: as §1
[5] = system: Parabacteroides distasonis; assay: Antimicrobial activity against Bacteroides distasonis assessed as percent susceptible isolates after 48 hrs by agar dilution method in presence of 4 ug/ml beta-lactamase inhibitor Tazobactam
Actinomyces israelii = assay: Antimicrobial activity against Actinomyces israelii assessed as percent resistant isolates after 48 hrs by agar dilution method in presence of 4 ug/ml beta-lactamase inhibitor Tazobactam; outline: as §1
Clostridioides difficile [6] = assay: Antimicrobial activity against Clostridium difficile assessed as percent susceptible isolates after 48 hrs by agar dilution method in presence of 4 ug/ml beta-lactamase inhibitor Tazobactam
Outline: (§3)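 CLSI agar dilution (M11-A7); inoculum 10^5 CFU applied by replicator; plates incubated anaerobically 48 h at 37°C. For piperacillin-tazobactam, tazobactam held constant at 4 μg/ml.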

Prevotella bivia [7] = assay: Antimicrobial activity against Prevotella bivia assessed as percent resistant isolates after 48 hrs by agar dilution method in presence of 4 ug/ml beta-lactamase inhibitor Tazobactam; outline: as §1
Clostridioides difficile [8] = assay: Antimicrobial activity against Clostridium difficile after 48 hrs by agar dilution method in presence of 4 ug/ml beta-lactamase inhibitor Tazobactam; outline: as §3
Bacteroides ovatus [9] = assay: Antimicrobial activity against Bacteroides ovatus assessed as percent susceptible isolates after 48 hrs by agar dilution method in presence of 4 ug/ml beta-lactamase inhibitor Tazobactam
Bacteroides caccae [10] = assay: Antimicrobial activity against Bacteroides caccae assessed as percent resistant isolates after 48 hrs by agar dilution method in presence of 4 ug/ml beta-lactamase inhibitor Tazobactam; outline: as §1
Clostridium perfringens = assay: Antimicrobial activity against Clostridium perfringens assessed as percent susceptible isolates after 48 hrs by agar dilution method in presence of 4 ug/ml beta-lactamase inhibitor Tazobactam; outline: as §1
Anaerococcus prevotii = assay: Antimicrobial activity against Anaerococcus prevotii after 48 hrs by agar dilution method in presence of 4 ug/ml beta-lactamase inhibitor Tazobactam; outline: as §2
Eubacterium sp. [11] = assay: Antimicrobial activity against Eubacterium sp. after 48 hrs by agar dilution method in presence of 4 ug/ml beta-lactamase inhibitor Tazobactam; outline: as §3
[12] = system: Bacteroides thetaiotaomicron; assay: Antimicrobial activity against Bacteroides thetaiotaomicron after 48 hrs by agar dilution method in presence of 4 ug/ml beta-lactamase inhibitor Tazobactam; outline: as §2
Prevotella intermedia [13] = assay: Antimicrobial activity against Prevotella intermedia assessed as percent resistant isolates after 48 hrs by agar dilution method in presence of 4 ug/ml beta-lactamase inhibitor Tazobactam; outline: as §1
Bacteroides fragilis [14] = assay: Antimicrobial activity against Bacteroides fragilis after 48 hrs by agar dilution method in presence of 4 ug/ml beta-lactamase inhibitor Tazobactam; outline: as §2
Bacteroides ovatus [15] = assay: Antimicrobial activity against Bacteroides ovatus assessed as percent resistant isolates after 48 hrs by agar dilution method in presence of 4 ug/ml beta-lactamase inhibitor Tazobactam; outline: as §1
Hoylesella oralis [16] = assay: Antimicrobial activity against Prevotella oralis assessed as percent susceptible isolates after 48 hrs by agar dilution method in presence of 4 ug/ml beta-lactamase inhibitor Tazobactam
[17] = system: Parabacteroides distasonis; assay: Antimicrobial activity against Bacteroides distasonis assessed as percent resistant isolates after 48 hrs by agar dilution method in presence of 4 ug/ml beta-lactamase inhibitor Tazobactam; outline: as §1
Schaalia odontolytica = assay: Antimicrobial activity against Actinomyces odontolyticus after 48 hrs by agar dilution method in presence of 4 ug/ml beta-lactamase inhibitor Tazobactam; outline: as §2
Bifidobacterium sp. = assay: Antimicrobial activity against Bifidobacterium sp. assessed as percent resistant isolates after 48 hrs by agar dilution method in presence of 4 ug/ml beta-lactamase inhibitor Tazobactam; outline: as §1
Prevotella intermedia [18] = assay: Antimicrobial activity against Prevotella intermedia assessed as percent susceptible isolates after 48 hrs by agar dilution method in presence of 4 ug/ml beta-lactamase inhibitor Tazobactam; outline: as §3
[19] = system: Peptoniphilus asaccharolyticus; assay: Antimicrobial activity against Peptoniphilus asaccharolyticus assessed as percent susceptible isolates after 48 hrs by agar dilution method in presence of 4 ug/ml beta-lactamase inhibitor Tazobactam; outline: as §3
Fusobacterium nucleatum = assay: Antimicrobial activity against Fusobacterium nucleatum after 48 hrs by agar dilution method in presence of 4 ug/ml beta-lactamase inhibitor Tazobactam; outline: as §3
Prevotella buccae = assay: Antimicrobial activity against Prevotella buccae after 48 hrs by agar dilution method in presence of 4 ug/ml beta-lactamase inhibitor Tazobactam; conditions: Segatella buccae; outline: as §3
Clostridioides difficile [20] = assay: Antimicrobial activity against Clostridium difficile assessed as percent resistant isolates after 48 hrs by agar dilution method in presence of 4 ug/ml beta-lactamase inhibitor Tazobactam; outline: as §1
Bacteroides fragilis [21] = assay: Antimicrobial activity against Bacteroides fragilis assessed as percent resistant isolates after 48 hrs by agar dilution method in presence of 4 ug/ml beta-lactamase inhibitor Tazobactam; outline: as §1
[22] = system: Peptoniphilus asaccharolyticus; assay: Antimicrobial activity against Peptoniphilus asaccharolyticus assessed as percent resistant isolates after 48 hrs by agar dilution method in presence of 4 ug/ml beta-lactamase inhibitor Tazobactam; outline: as §1
Eggerthella lenta [23] = assay: Antimicrobial activity against Eubacterium lentum after 48 hrs by agar dilution method in presence of 4 ug/ml beta-lactamase inhibitor Tazobactam; outline: as §3
Prevotella bivia [24] = assay: Antimicrobial activity against Prevotella bivia assessed as percent susceptible isolates after 48 hrs by agar dilution method in presence of 4 ug/ml beta-lactamase inhibitor Tazobactam; outline: as §3
Eggerthella lenta [25] = assay: Antimicrobial activity against Eubacterium lentum assessed as percent resistant isolates after 48 hrs by agar dilution method in presence of 4 ug/ml beta-lactamase inhibitor Tazobactam; outline: as §1
[26] = system: Parabacteroides distasonis; assay: Antimicrobial activity against Bacteroides distasonis after 48 hrs by agar dilution method in presence of 4 ug/ml beta-lactamase inhibitor Tazobactam; outline: as §2
[27] = system: Bacteroides thetaiotaomicron; assay: Antimicrobial activity against Bacteroides thetaiotaomicron assessed as percent resistant isolates after 48 hrs by agar dilution method in presence of 4 ug/ml beta-lactamase inhibitor Tazobactam; outline: as §1

With `CCN1CCN(C(=O)N[C@@H](C(=O)N[C@@H]2C(=O)N3[C@@H]2SC(C)(C)[C@@H]3C(=O)O)c2ccccc2)C(=O)C1=O` [PIPERACILLIN] the Activity (Bacteroides caccae [1]) was 89%, the Activity (Hoylesella oralis [2]) was 0% and the MIC50 [3] was 0.5 µg/mL. It also gave an MIC90 [3] of 8 µg/mL, an Activity (Eubacterium sp. [4]) of 0% and an Activity [5] of 89%. The Activity (Actinomyces israelii) was 0%, the Activity (Clostridioides difficile [6]) was 100% and the Activity (Prevotella bivia [7]) was 0%. It also gave an MIC50 (Clostridioides difficile [8]) of 4 µg/mL, an MIC90 (Clostridioides difficile [8]) of 8 µg/mL and an Activity (Bacteroides ovatus [9]) of 89%. It also gave an Activity (Bacteroides caccae [10]) of 7%, an Activity (Clostridium perfringens) of 100% and an MIC50 (Anaerococcus prevotii) of 0.125 µg/mL. It also gave an MIC90 (Anaerococcus prevotii) of 0.125 µg/mL, an MIC50 (Eubacterium sp. [11]) of 0.5 µg/mL and an MIC90 (Eubacterium sp. [11]) of 8 µg/mL. It also gave an MIC50 [12] of 8 µg/mL, an MIC90 [12] of 64 µg/mL and an Activity (Prevotella intermedia [13]) of 0%. It also gave an MIC50 (Bacteroides fragilis [14]) of 1 µg/mL, an MIC90 (Bacteroides fragilis [14]) of 4 µg/mL and an Activity (Bacteroides ovatus [15]) of 7%. For the same compound, the Activity (Hoylesella oralis [16]) was 100%, the Activity [17] was 7% and the MIC50 (Schaalia odontolytica) was 0.5 µg/mL. For the same compound, the MIC90 (Schaalia odontolytica) was 8 µg/mL, the Activity (Bifidobacterium sp.) was 0% and the Activity (Prevotella intermedia [18]) was 100%. For the same compound, the Activity [19] was 100%, the MIC (Fusobacterium nucleatum) was 0.03 µg/mL and the MIC50 (Prevotella buccae) was ≤ 0.03 µg/mL. The MIC90 (Prevotella buccae) was 4 µg/mL, the Activity (Clostridioides difficile [20]) was 0% and the Activity (Bacteroides fragilis [21]) was 2%. The Activity [22] was 0%, the MIC50 (Eggerthella lenta [23]) was 0.5 µg/mL and the MIC90 (Eggerthella lenta [23]) was 8 µg/mL. It also gave an Activity (Prevotella bivia [24]) of 100%, an Activity (Eggerthella lenta [25]) of 0% and an MIC50 [26] of 8 µg/mL. The MIC90 [26] was 64 µg/mL and the Activity [27] was 7%.
